The target in assay [1] is c20S β2 (Homo sapiens, UniProt P49720+Q99436). In words: Human c20S β2 inhibition assay, fluorogenic substrate Z-VLR-amc. In kind it is biochemical.
Assay [2] deals with Pf20S β2 subunit. Description: Gel-based competition with activity-based probe Me4BodipyFL-Ahx3Leu3VS, β2 band. In kind it is biochemical, Plasmodium falciparum. To be noted: preincubation of recombinant Pf20S with inhibitor before probe; denaturing gel. The method in brief: (§1)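 Baculovirus-expressed Pf20S from Sf9 cells, purified by Streptactin affinity and size exclusion, preincubated with test compound. Then 2 μM Me4BodipyFL-Ahx3Leu3VS added, 16 h at room temperature. Samples heated 5 min at 99°C in LDS buffer with 250 μM DTT, run on 12% Bis-Tris gel in MOPS SDS buffer at 120 V. Imaged at 470 nm excitation / 530 nm emission; bands quantified densitometrically.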

The test system of assay [3] is Pf20S β5 subunit. In words: Gel-based competition with activity-based probe Me4BodipyFL-Ahx3Leu3VS, β5 band. In kind it is biochemical, Plasmodium falciparum. To be noted: preincubation of recombinant Pf20S with inhibitor before probe; denaturing gel. In outline:
as §1

For assay [4], the target named is Pf20S β1 (Plasmodium falciparum, UniProt Q8I0U7+Q8I6T3). Description: Pf20S β1 subunit activity/inhibition assay, fluorogenic substrate Ac-nPnD-amc. In kind it is biochemical.
Chain of Pf20S β1 (Q8I0U7 31-282): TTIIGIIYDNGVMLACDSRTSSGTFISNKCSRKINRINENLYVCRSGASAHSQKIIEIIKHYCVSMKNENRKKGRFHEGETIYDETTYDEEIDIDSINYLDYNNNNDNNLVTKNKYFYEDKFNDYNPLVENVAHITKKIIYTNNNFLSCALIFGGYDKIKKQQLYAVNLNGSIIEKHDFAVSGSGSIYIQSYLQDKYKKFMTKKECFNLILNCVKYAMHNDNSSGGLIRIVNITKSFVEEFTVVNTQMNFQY
Chain of Pf20S β1 (Q8I6T3 42-270): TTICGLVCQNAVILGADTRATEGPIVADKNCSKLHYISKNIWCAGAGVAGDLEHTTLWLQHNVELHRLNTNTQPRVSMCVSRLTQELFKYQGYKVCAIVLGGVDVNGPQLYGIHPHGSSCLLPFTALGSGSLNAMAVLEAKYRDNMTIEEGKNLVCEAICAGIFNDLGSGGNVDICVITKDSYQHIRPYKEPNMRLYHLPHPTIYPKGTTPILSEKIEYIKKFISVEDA
Chain of Pf20S β1 (Q06323 whole entry partner): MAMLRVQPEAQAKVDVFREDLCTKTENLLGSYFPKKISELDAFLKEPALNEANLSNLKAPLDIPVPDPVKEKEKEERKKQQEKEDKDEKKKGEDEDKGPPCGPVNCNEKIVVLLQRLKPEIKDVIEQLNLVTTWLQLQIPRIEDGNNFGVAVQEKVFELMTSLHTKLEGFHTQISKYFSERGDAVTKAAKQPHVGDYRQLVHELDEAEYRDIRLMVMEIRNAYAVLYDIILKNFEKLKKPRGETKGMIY
In assay [5] the target is incorrectly assembled half-Pf20S (immature half proteasome with Ump1) (Plasmodium falciparum) (UniProt Q8I6T3). Description: cryo-EM structure.
Assay [6] concerns the target Pf20S β5 (Plasmodium falciparum, UniProt A0A5K1K7U1+Q8IJT1). Description: Pf20S β5 subunit activity/inhibition assay, fluorogenic substrate Ac-FNKL-amc. In kind it is biochemical. To be noted: 200 nM PA28α.
Assay [7] addresses Pf20S β2 (Plasmodium falciparum, UniProt Q8I261+Q8I6T3). Description: Pf20S β2 subunit activity/inhibition assay, fluorogenic substrate Z-VLR-amc. In kind it is biochemical.

Chain of Pf20S β2 (Q8I6T3 42-270): as the sequence (Q8I6T3 42-270) above
Chain of Pf20S β2 (Q8I261 1-218): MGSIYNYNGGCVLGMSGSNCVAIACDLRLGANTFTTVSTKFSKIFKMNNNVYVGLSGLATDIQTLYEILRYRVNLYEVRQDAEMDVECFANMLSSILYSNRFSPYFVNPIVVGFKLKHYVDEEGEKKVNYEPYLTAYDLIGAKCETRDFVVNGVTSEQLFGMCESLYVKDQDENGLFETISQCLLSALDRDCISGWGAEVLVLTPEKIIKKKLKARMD
Chain of Pf20S β2 (Q06323 whole entry partner): as the sequence (Q06323 whole entry partner) above
Chain of Pf20S β5 (Q8IJT1 61-271): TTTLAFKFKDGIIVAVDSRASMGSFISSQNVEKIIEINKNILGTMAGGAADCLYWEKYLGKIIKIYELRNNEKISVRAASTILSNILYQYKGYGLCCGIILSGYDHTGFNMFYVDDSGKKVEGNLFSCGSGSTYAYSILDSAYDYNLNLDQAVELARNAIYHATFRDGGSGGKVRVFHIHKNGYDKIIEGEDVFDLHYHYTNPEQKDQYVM
Chain of Pf20S β5 (A0A5K1K7U1 29-240): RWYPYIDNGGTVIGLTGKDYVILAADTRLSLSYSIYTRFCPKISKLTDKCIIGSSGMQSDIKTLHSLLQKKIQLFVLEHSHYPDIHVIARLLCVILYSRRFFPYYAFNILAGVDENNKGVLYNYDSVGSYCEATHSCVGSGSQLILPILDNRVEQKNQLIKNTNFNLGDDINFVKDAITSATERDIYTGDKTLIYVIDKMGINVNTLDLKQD
Chain of Pf20S β5 (Q06323 whole entry partner): as the sequence (Q06323 whole entry partner) above

In general, IC50 refers to the concentration needed to halve the response being measured. Read a low IC50 as greater potency. Turning to `C[C@@]12OC(=O)[C@]1([C@@H](O)[C@@H]1C=CCCC1)NC(=O)[C@@H]2CCCl` [Marizomib], in assay [1], the IC50 is ~300 nM. Moreover, in assay [2], the “effect on probe labeling of β2 (upper, 25 kDa) band” value is “eliminated the labeling of both bands”. The “effect on probe labeling of β5 (lower, 23 kDa) band” value in assay [3] is “eliminated the labeling of both bands”. Further, the “inhibition of Pf20S-mediated cleavage of Ac-nPnD-amc (β1 activity)” value in assay [4] (time-course, Fig. 3b) is on record as “inhibited”.
The term stoichiometry N denotes the number of molecules, sites or subunits per partner or assembly. Turning to “incorrectly assembled half-Pf20S (immature half proteasome with Ump1) (from UniProt Q8I6T3 1-270; Q8IJT1 1-271; Q7K6A9 1-265) (complex)”, the stoichiometry N in assay [5] was found to be 2.
With “PA28α: human proteasome activator subunit 1 alpha, produced recombinantly in E. coli”, the “increase of Pf20S β5 subunit activity” value in assay [6] turned out to be 8 fold. Besides, the “increase of Pf20S β2 subunit activity” value in assay [7] (200 nM PA28α, Z-VLR-amc) came to 2 fold. Besides, in assay [4] (200 nM PA28α, Ac-nPnD-amc), the “increase of Pf20S β1 subunit activity” value is on record as 4 fold.
With “Ac-Phe-Arg-Ser-Arg-epoxyketone [FRSR-ek]”, in assay [7] (Fig. S4), the “inhibition of Pf20S activity with Z-VLR-amc (β2 substrate)” value is “effectively inhibited”.

(Values after PMC12363949 (bioRxiv, 2025).)
